ChEMBL document CHEMBL1124052, “New inhibitors of human renin that contain novel Leu-Val replacements. Examination of the P1 site” (J Med Chem, 1988)
pIC50: −log10 of the molar value. Non-standard residues stand in square brackets, D forms with d. Residues, ends and D or L forms follow the SMILES beside them. *: point of attachment. hCha = N[C@@H](CCC1CCCCC1)C(=O)O; Cha = N[C@@H](CC1CCCCC1)C(=O)O; Chg = N[C@H](C(=O)O)C1CCCCC1; Boc = CC(C)(C)OC(=O)*

Key:
[1] = biological target: T1, Renin (Homo sapiens, UniProt P00797); assay: (§1) Inhibition of human renal renin at pH 6
T1 sequence (P00797 whole entry): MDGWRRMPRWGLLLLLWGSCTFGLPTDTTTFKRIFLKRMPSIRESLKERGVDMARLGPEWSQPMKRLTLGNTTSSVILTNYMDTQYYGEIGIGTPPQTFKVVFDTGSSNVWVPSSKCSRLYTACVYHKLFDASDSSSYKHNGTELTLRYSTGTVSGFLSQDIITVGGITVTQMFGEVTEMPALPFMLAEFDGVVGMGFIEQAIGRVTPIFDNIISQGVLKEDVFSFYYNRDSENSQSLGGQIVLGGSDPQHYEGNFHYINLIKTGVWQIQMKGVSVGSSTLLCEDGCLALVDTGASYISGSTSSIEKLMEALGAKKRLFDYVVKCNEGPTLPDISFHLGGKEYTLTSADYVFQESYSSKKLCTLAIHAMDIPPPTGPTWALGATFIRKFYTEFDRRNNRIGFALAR
Summary of the method: (§2)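 Purified human renal renin (0.24 mGU) was incubated with pure human angiotensinogen (0.21 µM final) in 0.135 M maleate pH 6.0 with 3 mM EDTA, 1.4 mM PMSF, 0.44% BSA and 1% DMSO. At least three inhibitor levels bracketing the IC50 were preincubated with renin for 5.0 min at 37 °C, then reacted 10.0 min. The reaction was stopped by freezing, angiotensin I was measured by RIA, and the IC50 was taken by regression of percent inhibition.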

[2] = biological target: T2, Renin (Homo sapiens) (UniProt P00797); assay: as §1; details: concentration not given here; summary of the method: as §2
T2 sequence (whole entry): T1 sequence (P00797 whole entry)

[3] = biological target: T2, Renin (Homo sapiens); assay: Inhibitory activity against human renal renin at pH 6 at concentration 10E-5 M

SMILES	pIC50 [1]	further results
Cc1cc(C)c(C[C@H](NC(=O)[C@H](C)NC(=O)[C@H](Cc2ccccc2)NC(=O)OC(C)(C)C)[C@@H](O)CSC(C)C)c(C)c1	–	inhibition [2]: 5%
CC(C)SC[C@H](O)[C@H](CC1CCCCC1)NC(=O)[C@H](C)NC(=O)[C@H](Cc1ccccc1)NC(=O)OC(C)(C)C	8.05	–
CC(C)SC[C@H](O)[C@H](CCC1CCCCC1)NC(=O)[C@H](Cc1c[nH]cn1)NC(=O)[C@H](Cc1ccccc1)NC(=O)OC(C)(C)C	5.82	–
C[C@H](NC(=O)[C@H](Cc1ccccc1)NC(=O)OC(C)(C)C)C(=O)N[C@H](C=O)CC1CCCCC1 (Boc-Phe-Ala-[Cha]-aldehyde)	6.34	–
CC(C)SC[C@H](O)[C@H](CCC1CCCCC1)NC(=O)[C@H](C)NC(=O)[C@H](Cc1ccccc1)NC(=O)OC(C)(C)C	–	inhibition [3]: 45%
CC(C)C[C@H](NC(=O)[C@H](Cc1cnc[nH]1)NC(=O)[C@H](Cc1ccccc1)NC(=O)OC(C)(C)C)[C@@H](O)CSC(C)C	7.09	–
CC(C)SC[C@H](O)[C@H](Cc1ccccc1)NC(=O)[C@H](C)NC(=O)[C@H](Cc1ccccc1)NC(=O)OC(C)(C)C	6.77	–
CC(C)SC[C@H](O)[C@@H](NC(=O)[C@H](C)NC(=O)[C@H](Cc1ccccc1)NC(=O)OC(C)(C)C)C(c1ccccc1)c1ccccc1	–	inhibition [2]: 11%
CC(C)SC[C@H](O)[C@@H](NC(=O)[C@H](Cc1c[nH]cn1)NC(=O)[C@H](Cc1ccccc1)NC(=O)OC(C)(C)C)C(c1ccccc1)c1ccccc1	–	inhibition [2]: 3%
CC(C)SC[C@H](O)[C@H](CC12CC3CC(CC(C3)C1)C2)NC(=O)[C@H](Cc1c[nH]cn1)NC(=O)[C@H](Cc1ccccc1)NC(=O)OC(C)(C)C	5.60	–
C[C@H](NC(=O)[C@H](Cc1ccccc1)NC(=O)OC(C)(C)C)C(=O)N[C@H](C=O)C1CCCCC1 (Boc-Phe-Ala-[Chg]-aldehyde)	6.00	–

More lines, main results first:

pIC50 [1]	SMILES	further results
5.82	CC(C)SC[C@H](O)[C@@H](NC(=O)[C@H](C)NC(=O)[C@H](Cc1ccccc1)NC(=O)OC(C)(C)C)C1CCCCC1	–
4.40	C[C@H](NC(=O)[C@H](Cc1ccccc1)NC(=O)OC(C)(C)C)C(=O)N[C@H](C=O)C(C1CCCCC1)C1CCCCC1	–
4.70	CC(C)C[C@@H](C=O)NC(=O)[C@H](C)NC(=O)[C@H](Cc1ccccc1)NC(=O)OC(C)(C)C (Boc-Phe-Ala-Leu-aldehyde)	–
4.26	C[C@H](NC(=O)[C@H](Cc1ccccc1)NC(=O)OC(C)(C)C)C(=O)N[C@H](C=O)CCC1CCCCC1 (Boc-Phe-Ala-[hCha]-aldehyde)	–
7.72	CC(C)SC[C@H](O)[C@H](Cc1ccccc1)NC(=O)[C@H](Cc1cnc[nH]1)NC(=O)[C@H](Cc1ccccc1)NC(=O)OC(C)(C)C	–
4.46	C[C@H](NC(=O)[C@H](Cc1ccccc1)NC(=O)OC(C)(C)C)C(=O)N[C@H](C=O)CC12CC3CC(CC(C3)C1)C2	–
6.82	CC(C)SC[C@H](O)[C@@H](NC(=O)[C@H](Cc1cnc[nH]1)NC(=O)[C@H](Cc1ccccc1)NC(=O)OC(C)(C)C)C1CCCCC1	–
